Reference: ChEMBL document CHEMBL1125217, “2-Pyridinone derivatives: a new class of nonnucleoside, HIV-1-specific reverse transcriptase inhibitors” (J Med Chem, 1991)
pIC50: −log10 of the molar value.

Legend:
[1] = molecular target: Human immunodeficiency virus type 1 reverse transcriptase (Human immunodeficiency virus 1, UniProt Q72547); experiment: Inhibitory activity against HIV-1 reverse transcriptase (RT)
H9 = experiment: Concentration which inhibited >95% spread of HIV-1 strain IIIb infection in susceptible H-9 cell culture; type: functional; settings: Homo sapiens, read-out: CIC95
How it was run: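 H9 human T-lymphoid cells in RPMI 1640 with 10% heat-inactivated FBS were pre-incubated one day with serial 2-fold inhibitor dilutions, then infected with HIV-1 IIIb at low multiplicity (<0.001). Inhibitor was kept present for 13-14 days. Spread was measured by p24 core antigen ELISA of supernatants. CIC95 is the concentration blocking >95% of spread.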

MT4 = experiment: Concentration which inhibited >95% spread of HIV-1 strain IIIb infection in susceptible MT-4 cell culture; type: functional; settings: Homo sapiens, read-out: CIC95
How it was run: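 MT-4 human T-lymphoid cells in RPMI 1640 with 10% heat-inactivated FBS were infected en masse with HIV-1 IIIb (multiplicity 0.01) for 24 h. They were then washed and plated with serial 2-fold inhibitor dilutions for 3 more days. Spread was measured by p24 core antigen ELISA. CIC95 is the concentration blocking >95% of spread.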

Compound	pIC50 [1]	IC95 (H9)	IC95 (MT4)
CCc1cc(NCc2cc3ccccc3o2)c(O)nc1C	6.63	–	–
CCc1cc(NCc2ccc3ccccc3c2)c(=O)[nH]c1C	6.36	–	–
CCc1cc(CCc2nc3c(C)ccc(C)c3o2)c(=O)[nH]c1C	7.64	–	–
CCc1cc(NCc2nc3c(C)ccc(C)c3o2)c(O)nc1C	7.70	150 nM	50 nM
CCc1cc(NCc2nc3ccccc3o2)c(O)nc1C	6.68	–	–
CCc1cc(NCc2nc3ccccc3s2)c(O)nc1C	6.46	–	–
CC(C)=CCN1Cc2cccc3[nH]c(=S)n(c23)C[C@@H]1C	–	–	200 nM
CCc1cc(CCN2C(=O)c3ccccc3C2=O)c(O)nc1C	5.43	40000 nM	–
CCc1cc(CCc2nc3ccccc3o2)c(O)nc1C	7.66	200 nM	100 nM
CCc1cc(CCc2nc3ccccc3s2)c(O)nc1C	6.43	–	–
CCc1cc(CCc2cc3ccccc3o2)c(O)nc1C	7.11	–	–
CCc1cc(NCc2nc3ccccc3[nH]2)c(O)nc1C	5.19	–	–
CCc1cc(NCc2nc3c(C)cccc3o2)c(O)nc1C	6.90	–	–
CCc1cc(CCc2nc3c(Cl)ccc(Cl)c3o2)c(O)nc1C	8.02	–	100 nM
CCc1cc(NCc2nc3cccc(C)c3o2)c(O)nc1C	7.26	–	–
CCc1cc(NCc2nc3c(Cl)ccc(Cl)c3o2)c(O)nc1C [L-697661]	7.72	100 nM	50 nM
Cc1ccnc2c1NC(=O)c1cccnc1N2C1CC1 [NEVIRAPINE]	–	–	100 nM
